Measured values: ChEMBL document CHEMBL1147846, “Synthetic 2',5'-dimethoxychalcones as G(2)/M arrest-mediated apoptosis-inducing agents and inhibitors of nitric oxide production in rat macrophages” (Eur J Med Chem, 2007)

What was measured:
[1] = Inhibition of beta-glucuronidase release from rat mast cells; format: functional; design: Inhibition: concentration or dose not given beside the values; conditions: for IC50: Rattus norvegicus
RAW [2] = experiment: Inhibition of 1ug/ml LPS-stimulated nitirc oxide accumulation in RAW 264 cells after 24 hrs; format: functional, cell-based, Mus musculus; conditions: for IC50: Mus musculus, RAW, 24 h
In short: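 RAW 264.7 cells were activated with LPS for 24 h. NO was measured as nitrite accumulated in the medium, by Griess reaction. 1400W was the positive control. Results are mean ± SD, n = 3.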

Neutrophil [3] = experiment: Inhibition of 0.3 uM fMLP-stimulated superoxide anion generation in rat neutrophils; format: functional, cell-based; conditions: for IC50: Rattus norvegicus, Neutrophil
In short: (§1)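 Rat neutrophils, with superoxide anion generation triggered by either fMLP combined with cytochalasin B or by PMA (3 nM).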

[4] = Inhibition of histamine release from rat mast cells; format: functional; design: Inhibition: concentration or dose not given beside the values; conditions: for IC50: Rattus norvegicus
[5] = Cytotoxicity against human Hep 3B cells by MTT microassay; format: functional, cell-based, Hep 3B2; conditions: Hep3B
In short: (§2)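 MTT microassay in cultured human tumour cells from ATCC. Compounds were dissolved in DMSO and diluted in culture medium to 0.1% DMSO. Controls received medium with 0.1% DMSO, and 5-fluorouracil was the positive control. IC50 is given as mean ± SD, n = 3.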

Neutrophil [6] = experiment: Inhibition of 1 uM fMLP-stimulated beta-Glucuronidase release from rat neutrophils; format: functional, cell-based; conditions: for IC50: Rattus norvegicus, Neutrophil
In short: (§3)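 Rat neutrophils were stimulated with fMLP plus cytochalasin B, and β-glucuronidase and lysozyme release were measured. Trifluoperazine was the positive control. IC50 is mean ± SD, n = 3; where IC50 exceeds 30, % inhibition at 30 is shown.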

Neutrophil [7] = experiment: Inhibition of 5 ug/ml CB-stimulated Lysozyme release from rat neutrophils; format: functional, cell-based; conditions: for IC50: Rattus norvegicus, Neutrophil; in short: as §3
A549 = experiment: Cytotoxicity against human A549 cells by MTT microassay; format: functional, cell-based; in short: as §2
Neutrophil [8] = experiment: Inhibition of 3 nM PMA-stimulated superoxide anion generation in rat neutrophils; format: functional, cell-based; conditions: for IC50: Rattus norvegicus, Neutrophil; in short: as §1
HT-29 = experiment: Cytotoxicity against human HT29 cells by MTT microassay; format: functional, cell-based; in short: as §2
RAW [9] = experiment: Inhibition of 1 ug/ml LPS-stimulated TNFalpha accumulation in RAW 264 cells after 24 hrs; format: functional, cell-based, Mus musculus; conditions: for IC50: Mus musculus, RAW, 24 h
In short: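 RAW 264.7 cells were activated with LPS, and TNF-α formation in the culture medium was measured. Genistein was the positive control. Results are mean ± SD, n = 3.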

MCF7 [10] = experiment: Cytotoxicity against human MCF7 cells by MTT microassay; format: functional, cell-based; in short: as §2
MCF7 [11] = experiment: Induction of apoptosis in MCF7 cells assessed as subG1-phase accumulation at 34.7 uM after 72 hrs; format: functional, Homo sapiens
In short: (§4)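 MCF-7 cells were exposed to compound and washed with PBS at each time point. They were fixed in 4% paraformaldehyde/PBS (pH 7.4) for 30 min at room temperature, then permeabilized in 0.1% Triton X-100/0.1% sodium citrate for 2 min at 4 °C. PI staining followed for 30 min at 37 °C. FACScan flow cytometry counted ≥5000 cells. Apoptosis is the sub-G1 DNA fraction; controls received medium; three independent experiments.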

MCF7 [12] = experiment: Induction of apoptosis in MCF7 cells assessed as subG1-phase accumulation at 34.7 uM after 24 hrs; format: functional, Homo sapiens; in short: as §4
MCF7 [13] = experiment: Induction of apoptosis in MCF7 cells assessed as subG1-phase accumulation at 8.7 uM after 72 hrs; format: functional, Homo sapiens; in short: as §4
MCF7 [14] = experiment: Induction of apoptosis in MCF7 cells assessed as subG1-phase accumulation at 34.7 uM after 48 hrs; format: functional, Homo sapiens; in short: as §4
MCF7 [15] = experiment: Induction of apoptosis in MCF7 cells assessed as subG1-phase accumulation at 52 uM after 24 hrs; format: functional, Homo sapiens; in short: as §4
MCF7 [16] = experiment: Induction of apoptosis in MCF7 cells assessed as subG1-phase accumulation at 8.7 uM after 48 hrs; format: functional, Homo sapiens; in short: as §4
MCF7 [17] = experiment: Induction of apoptosis in MCF7 cells assessed as subG1-phase accumulation at 52 uM after 72 hrs; format: functional, Homo sapiens; in short: as §4
MCF7 [18] = experiment: Induction of apoptosis in MCF7 cells assessed as subG1-phase accumulation at 52 uM after 48 hrs; format: functional, Homo sapiens; in short: as §4
MCF7 [19] = experiment: Induction of apoptosis in MCF7 cells assessed as subG1-phase accumulation at 8.7 uM after 24 hrs; format: functional, Homo sapiens; in short: as §4

SMILES	IC50 [1] [µM]	IC50 (RAW [2]) [µM]	IC50 (Neutrophil [3]) [µM]	IC50 ([4]; read-out: IC50) [µM]	IC50 [5] [µM]	IC50 (Neutrophil [6]) [µM]	IC50 (Neutrophil [7]) [µM]	IC50 (A549) [µM]	Inhibition (Neutrophil [8]) [%]	IC50 (Neutrophil [8]) [µM]	IC50 (HT-29) [µM]	IC50 (RAW [9]) [µM]	IC50 (MCF7 [10]) [µM]	further results
COc1ccc(OC)c(C(=O)/C=C/c2cccs2)c1	> 30	> 10	> 30	> 30	8.4	> 30	14.6	11	7.9	> 30	13.3	> 30	3.8	Inhibition [1]: -4.6%; Inhibition (RAW [2]): 49.8%; Inhibition (Neutrophil [3]): 47.2%; Inhibition [4]: 0.8%; Inhibition (Neutrophil [6]): 38.5%; Inhibition (RAW [9]): 5.9%
O=c1c(-c2ccc(O)cc2)coc2cc(O)cc(O)c12 [GENISTEIN]												18.1		
COc1ccc(OC)c(C(=O)/C=C/c2ccc(OC(=O)/C=C/c3ccc(C)cc3)cc2)c1					29			29.7			16.4		12.6	
COc1ccc(OC)c(C(=O)/C=C/c2ccc(OC(=O)/C=C/c3cc(OC)c(OC)c(OC)c3)cc2)c1					23.2			36.7			23.8		6.4	
COc1ccc(OC)c(C(=O)/C=C/c2ccco2)c1	18.4	5.7	3	> 30	19	6.2	8.3	27.9	49.1	> 30	24.8	4.6	10.5	
COc1ccc(OC)c(C(=O)/C=C/c2ccc(C)s2)c1	> 30	6.7	> 30	> 30	3.4	> 30	> 30	4.5	-11.9	> 30	1.8	> 30	2.6	Inhibition [1]: -2.7%; Activity (MCF7 [11]): 62.4%; Activity (MCF7 [12]): 4.05%; Inhibition (Neutrophil [3]): 49.1%; Inhibition [4]: 43.5%; Activity (MCF7 [13]): 41.61%; Inhibition (Neutrophil [6]): 45.6%; Inhibition (Neutrophil [7]): 37.4%; Activity (MCF7 [14]): 18.68%; Activity (MCF7 [15]): 5.09%; Activity (MCF7 [16]): 16.39%; Activity (MCF7 [17]): 63.79%; Activity (MCF7 [18]): 21.23%; Inhibition (RAW [9]): 46%; Activity (MCF7 [19]): 7.52%
CC(=O)O[C@H](CC=C(C)C)C1=CC(=O)c2c(O)ccc(O)c2C1=O [ACETYLSHIKONIN]	2.2			2										
CC(=N)NCc1cccc(CN)c1 [1400W]		5.2												
COc1ccc(OC)c(C(=O)/C=C/c2ccc(C)o2)c1	> 30	> 10	> 30		26.5	22.2	17.8	51.5	39	> 30	43	> 10	10.3	Inhibition [1]: 12.7%; Inhibition (RAW [2]): 29.5%; Inhibition (Neutrophil [3]): 48.1%; Inhibition [4]: 17.5%; IC50 [4]: > 30 µM; Inhibition (RAW [9]): -10.5%
COc1ccc(OC)c(C(=O)/C=C/c2ccoc2)c1					12			22.1			21.3		18.2	
CN1CCN(CCCN2c3ccccc3Sc3ccc(C(F)(F)F)cc32)CC1 [TRIFLUOPERAZINE]						13.2	12.7							
COc1ccc(OC)c(C(=O)/C=C/c2sccc2C)c1					16.7			22.2			19.4		7.6	
COc1ccc(OC)c(C(=O)/C=C/c2ccc(OC/C=C/c3ccccc3)cc2)c1	> 30	> 30	> 10	> 30	17.3	> 30	> 30	39.8	4.1	> 10	26.3	> 30	19	Inhibition [1]: -11.2%; Inhibition (RAW [2]): 27.9%; Inhibition (Neutrophil [3]): -71.9%; Inhibition [4]: 0.3%; Inhibition (Neutrophil [6]): 18.8%; Inhibition (Neutrophil [7]): 33.1%; Inhibition (RAW [9]): 15%
O=c1[nH]cc(F)c(=O)[nH]1 [FLUOROURACIL]					0.6			3.1			0.6		1.5	
c1ccc2c(c1)[I+]c1ccccc1-2 [DIPHENYLENEIODONIUM CHLORIDE]			5.8							3.3				
COc1ccc(/C=C/C(=O)Oc2ccc(/C=C/C(=O)c3cc(OC)ccc3OC)cc2)cc1					42.6			60.4			23		4.1	
COc1ccc(OC)c(C(=O)/C=C/c2ccsc2)c1					5.7			3.8			5.3		3.7	
COc1ccc(OC)c(C(=O)/C=C/c2ccc(Br)o2)c1	> 30	12.8	19.7	> 30	11	> 30	> 30	14.9	-2.2	> 30	15.2	> 30	11	Inhibition [1]: -13.3%; Inhibition [4]: 6.3%; Inhibition (Neutrophil [6]): 36.9%; Inhibition (Neutrophil [7]): 33.4%; Inhibition (RAW [9]): 35.6%
